Sampled rows, rich in hits. Any-hit rate of the full collection: about 2.3%.
ABCG2 block = inhibitors of human ABCG2 transporter, ABCB1 counter-screen; IgMXP3 cells, JC-1 efflux, flow cytometry; Q9UNQ0; inhibition, % at 6.6 µM; AID 1325; actives 0.1% (n = 190,000);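 active = inhibition above 80%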
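Test system: IgMXP3 (ABCG2) plus far-red-tagged CCRF-Adr (ABCB1) cells. Reagent: JC-1 dye as substrate. Timing: 10 min exposure at 25 °C with rotation, no wash. Measured by: flow cytometric JC-1 green MFI at 530 nm. Read-out: percent efflux inhibition, scaled nicardipine 100% to DMSO 0%. Control set: nicardipine and DMSO wells.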
ROMK mod = modulators of human ROMK potassium channel. Tet-inducible ROMK, thallium flux fluorescence; actives lie on both sides. B-score at 10 µM. actives 2% (n = 130,000). AID 1918;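 active = signal ratio slope over the read window, or its plate-corrected B-score, at least 3 SD from the plate mean, either direction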;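 also: B-score of the F/F0 ratio slope over 7 to 12 s after thallium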
ABCB1 block = blocks JC-1 efflux by human ABCB1 transporter; AID 1326; inhibition, % at 6.6 µM; CCRF-Adr cells, flow cytometry; actives 0.067% (n = 190,000); P08183; in the data active = inhibition above about 40%;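 also: higher value means more JC-1 retained so stronger ABCB1 efflux block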
Target sequence (P08183 whole entry, looked up): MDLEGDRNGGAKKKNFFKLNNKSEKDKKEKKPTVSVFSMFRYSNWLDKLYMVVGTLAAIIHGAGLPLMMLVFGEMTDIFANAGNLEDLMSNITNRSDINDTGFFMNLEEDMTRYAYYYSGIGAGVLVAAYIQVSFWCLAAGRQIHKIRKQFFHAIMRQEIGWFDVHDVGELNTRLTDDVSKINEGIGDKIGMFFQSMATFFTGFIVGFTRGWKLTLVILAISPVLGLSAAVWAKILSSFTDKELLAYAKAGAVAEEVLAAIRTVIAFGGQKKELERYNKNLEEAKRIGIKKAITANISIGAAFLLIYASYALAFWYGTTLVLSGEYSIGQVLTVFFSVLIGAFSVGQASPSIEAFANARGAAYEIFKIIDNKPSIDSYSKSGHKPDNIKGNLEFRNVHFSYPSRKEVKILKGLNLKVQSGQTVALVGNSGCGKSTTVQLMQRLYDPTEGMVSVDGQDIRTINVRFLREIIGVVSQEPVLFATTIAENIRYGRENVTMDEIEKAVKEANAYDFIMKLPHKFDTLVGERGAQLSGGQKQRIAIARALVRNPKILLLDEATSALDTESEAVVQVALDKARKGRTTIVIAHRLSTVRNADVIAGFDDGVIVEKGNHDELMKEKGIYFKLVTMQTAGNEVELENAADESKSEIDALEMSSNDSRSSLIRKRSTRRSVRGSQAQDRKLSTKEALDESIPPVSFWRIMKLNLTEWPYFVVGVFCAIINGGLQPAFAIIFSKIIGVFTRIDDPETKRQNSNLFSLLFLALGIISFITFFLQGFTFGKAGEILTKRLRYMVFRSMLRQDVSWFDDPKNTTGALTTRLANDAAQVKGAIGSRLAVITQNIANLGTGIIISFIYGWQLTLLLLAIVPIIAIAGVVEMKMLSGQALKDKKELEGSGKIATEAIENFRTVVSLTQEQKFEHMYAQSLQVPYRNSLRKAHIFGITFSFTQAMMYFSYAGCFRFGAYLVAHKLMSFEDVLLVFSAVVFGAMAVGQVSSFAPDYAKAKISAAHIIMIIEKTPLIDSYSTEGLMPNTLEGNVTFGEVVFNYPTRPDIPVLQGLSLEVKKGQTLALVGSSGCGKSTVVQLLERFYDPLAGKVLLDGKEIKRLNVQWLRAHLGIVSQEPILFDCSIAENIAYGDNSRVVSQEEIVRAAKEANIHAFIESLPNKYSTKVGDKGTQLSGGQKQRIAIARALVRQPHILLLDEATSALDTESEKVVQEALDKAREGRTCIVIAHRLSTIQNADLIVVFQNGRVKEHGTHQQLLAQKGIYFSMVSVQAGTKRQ
Autophagy HCS = modulators of autophagy. actives 0.98% (n = 190,000). calls only at 10 µM (by protocol). MEF GFP-LC3 puncta imaging; test concentration mostly 10 µM;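 active = percentage of spot-positive cells more than 3 SD above its plate mean, without a fluorescence outlier flag or 80% toxicity; inconclusive = no clear call, values can overlap the other calls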
Ins promoter up = MIN6 insulin promoter up-regulation; MIN6 insulin promoter-GFP reporter, high-content imaging; stronger effect = higher value; z-score at 5 µM; actives 0.3% (n = 190,000); AID 1625;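 active = z-score above 3 at 5 µM with at least 500 cells counted in the well; inconclusive = wells under 500 cells, flagged as cytotoxic or low count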
SDO1 yeast rescue = compounds rescuing growth of sdo1-depleted yeast, bone marrow failure model. S. cerevisiae sdo1-depleted JHY4D growth rescue, OD600 30 h; stronger effect = higher value; pdr5 snq2 efflux-pump mutant strain. z-score at 10 µM. actives 0.21% (n = 140,000). AID 817;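 active = z-score above 3 at both the 24 hr and the 30 hr optical density reads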
Hits are given with their value; 0 = inactive; ? = inconclusive; - = not tested or not shown; + = active, no number.

SMILES | ABCG2 block | ROMK mod | ABCB1 block | Autophagy HCS | Ins promoter up | SDO1 yeast rescue
C=CCNc1nc(NCc2ccccc2)c(C#N)c2c1CN(C)CC2 | 0 | 0 | 0 | 0 | 0 | 0
O=C1/C(=C/c2c[nH]c3ccccc23)CCC/C1=C\c1c[nH]c2ccccc12 | 0 | 0 | 0 | 0 | 4.6 | 0
CCOC(=O)Cn1c2ccc(F)cc2c2nc(C)sc21 | 0 | 0 | 0 | 0 | 3.7 | -
CCCCC(CCC(=O)Nc1cccc([N+](=O)[O-])c1)C(=O)O (stereo not drawn) | - | - | - | - | 0 | -
Cc1c2c(n3c(nc4ccccc43)c1C#N)N(c1ccccc1)CC2 | 0 | - | 0 | + | 0 | 0
COc1ccc(C(=O)/C=C/Nc2ccc([N+](=O)[O-])cc2C)c(OC)c1 | 0 | - | 0 | + | 0 | 0
CCc1ccccc1S(=O)(=O)Cc1ccc(C(=O)N2CCN(c3ccccc3OC)CC2)o1 | 0 | - | 0 | + | 0 | 0
Cn1nnnc1SCC1=C(C(=O)O)N2C(=O)C(NC(=O)Cn3nc(C(F)F)cc3C3CC3)C2SC1 (stereo not drawn) | 0 | 0 | 0 | + | 0 | -
Cc1ccc(/C=C/C(=O)NC2CCCCCCC2)o1 | 0 | 0 | 0 | 0 | 0 | 0
Cc1cc(C)n(-c2cccc(Cl)c2)c(=O)c1C#N | 0 | 0 | 0 | + | 0 | 0
CCOc1cc(/C=N/NC(=O)CN2CCCCC2)ccc1OCc1ccc(Cl)cc1 | - | 0 | - | 0 | 0 | 0
Cc1noc(/C=C/c2cccs2)c1S(=O)(=O)N1CCC(C(=O)NCCCN2CCC(C)CC2)CC1 | 0 | 0 | 0 | 0 | 0 | -
Cc1cccc(NC(=O)COC(=O)c2cc3ccccc3oc2=O)c1 | 0 | 0 | 0 | 0 | 0 | -
COc1ccc(C(=O)N/C(=C/c2cccs2)c2nc3ccccc3[nH]2)cc1OC | 0 | 0 | 0 | 0 | - | 0
Cc1ccc(S(=O)(=O)NCCc2ccncc2)cc1C | 0 | 0 | 0 | 0 | - | -
COc1ccc(-c2nc3n(c2C)CCC3)cc1 | - | - | - | - | 0 | -
CN1/C(=C\C=Nc2ccc3ccccc3c2)C(C)(C)c2ccccc21 | 0 | - | 0 | + | 0 | 0
Cc1cccc(-n2c(O)c(/C=N/NC(=O)c3ccccc3Cl)c3ccccc3c2=O)n1 | 0 | - | 0 | 0 | 0 | 0
Cc1ccc(-c2csc(=S)[nH]2)cc1 | 0 | 10 | 0 | 0 | 0 | -
Cc1cc(N2CCOCC2)ccc1/C=C1\NC(=O)N(CC(=O)Nc2ccc(F)cc2)C1=O | 0 | 0 | 0 | 0 | 0 | -
CCn1ncc(Br)c1C(=O)Nc1sc2c(c1C(N)=O)CCC2 | 0 | - | 0 | 0 | 3.46 | 0
CC1(C)Cc2ccccc2C(c2cc3ccccc3oc2=O)=N1 | 0 | - | 0 | 0 | - | 0
COc1cccc(-c2nnc(NC(=O)c3ccc4ncsc4c3)o2)c1 | 0 | 0 | 0 | 0 | 0 | 0
COc1ccc(C(=O)Nc2ccc3oc(-c4cccc(Cl)c4)cc(=O)c3c2O)cc1 | - | - | - | - | 0 | -
CCOC(=O)C1=C(c2ccccc2)NC(SCC(=O)Nc2ccc(C)cc2)=C(C#N)C1c1ccco1 (stereo not drawn) | 0 | - | 0 | 0 | 0 | 0
SMILES | ABCG2 block | ROMK mod | ABCB1 block | Autophagy HCS | Ins promoter up | SDO1 yeast rescue
CN(C)S(=O)(=O)c1ccc(NC(=S)NC(=O)c2ccc(Br)o2)cc1 | 0 | 2.4 | 0 | 0 | 0 | -
CCOc1ccc(N2C(=O)C3C(c4ccc(O)cc4)NC(CCSC)(C(=O)OC)C3C2=O)cc1 (stereo not drawn) | 0 | 0 | 0 | 0 | 0 | -
O=C(c1cccc(F)c1)N1CCN(S(=O)(=O)Cc2ccccc2)CC1 | - | 0 | - | - | 0 | -
COCCn1cnnc1SCC(=O)Nc1ccc(Br)cc1F | 0 | 0 | 0 | 0 | 0 | -
CSc1nc2ccccc2cc1/C=C(\C#N)c1ccc(Cl)c(Cl)c1 | 0 | - | 0 | + | 0 | 0
CC(=O)Nc1sc2c(c1C(N)=O)CCC2 | 0 | 2.5 | 0 | 0 | 0 | 0
CNc1nc(SC(C)C(=O)Nc2ccc(Cl)c(Cl)c2)nc(N2CCOCC2)n1 (stereo not drawn) | 0 | 0 | 0 | 0 | 0 | -
O=C(NC1C=CS(=O)(=O)C1)c1sc2ccccc2c1Cl (stereo not drawn) | 0 | - | 0 | 0 | 3.9 | 0
Cc1cccc(C)c1NC(=S)N1CCCN(Cc2ccc(F)cc2)C1 | 0 | - | 0 | 0 | 0 | -
CCn1c(CNc2ccc(Cl)cc2)nnc1SCC(=O)OC1CCCCC1 | 0 | -4.16 | 0 | 0 | - | 0
O=[N+]([O-])c1ccc(/C=N/NC(=S)Nc2ccc(Cl)cc2Cl)s1 | - | - | - | - | 0 | -
COc1ccc(-c2c(C)oc3c(CN4CCN(C)CC4)c(O)ccc3c2=O)cc1 | 0 | - | 0 | + | 0 | 0
O=C(COC(=O)Cc1ccccc1[N+](=O)[O-])NC1CCCC1 | 0 | 0 | 0 | + | 0 | -
O=S(=O)(N/N=C1/CCCc2ccccc21)c1ccc(Br)cc1 | 0 | -3.7 | 0 | 0 | - | 0
Nc1nnnn1/N=C/c1cc(Cl)cc(Cl)c1OCc1ccc(Cl)cc1Cl | 0 | 0 | 0 | + | 0 | 0
CSCCCNC(=S)Nc1cccc(S(=O)(=O)NC2=NCCC2)c1 | 0 | 0 | 0 | + | 0 | -
CSc1ccc(N/N=C(/C#N)S(=O)(=O)C(C)(C)C)cc1 | 0 | -3.21 | 0 | 0 | 0 | -
COc1ccc2nc(N3C(=O)CNC3=S)sc2c1 | - | 0 | - | - | - | -
O=C(COc1ccc(F)cc1Br)N1CCc2ccccc21 | 0 | - | 0 | 0 | 0 | 0
Nc1nnnn1/N=C/c1ccccc1OCc1ccc(Cl)cc1Cl | 0 | - | 0 | 0 | 0 | 0
CCN(CC)c1ccc(/C=C/c2nc3ccccc3s2)cc1 | 0 | - | 0 | + | - | 0
Cc1ccc(-c2nc(NC(=O)c3nn(C)cc3[N+](=O)[O-])sc2C)cc1C | 0 | 0 | 0 | 0 | 0 | 0
COc1ccc(C(=O)Nc2ccc3cn[nH]c3c2)c(OC)c1 | 0 | 0 | 0 | 0 | 0 | -
O=C1C(=O)N(Cc2ccccc2)C(=O)N1CCOc1ccccc1 | 0 | 0 | 0 | 0 | 0 | -
N#C/C(C(=O)NCCc1ccccc1)=C1/N=C(NC(=O)c2cccs2)c2ccccc21 | 0 | - | 0 | + | 0 | 0
SMILES | ABCG2 block | ROMK mod | ABCB1 block | Autophagy HCS | Ins promoter up | SDO1 yeast rescue
c1cc2c(cc1C1CCCCC1)c1c3n2CCCNC3CCC1 (stereo not drawn) | 0 | 0 | 0 | + | ? | 0
CCn1nc(-c2ccccc2)c2nc3ccccc3nc21 | 0 | - | 0 | + | 0 | 0
COc1ccc(OC)c(NC(=O)C(=O)NNC(=O)COc2ccc(Br)cc2C)c1 | 0 | 1.61 | 0 | 0 | 0 | -
COc1ccc(C)cc1NC(=O)C(=O)NNC(=O)COc1ccc(Cl)cc1 | 0 | 7.13 | 0 | 0 | 0 | -
COC(=O)[C@@H]1C[C@@H]2CC[C@@H](O)C[C@@H]2N1Cc1ccccc1OS(=O)(=O)c1ccc(C)cc1 | - | - | - | - | 0 | -
CCOC(=O)CNC(=O)c1cccnc1 | 0 | - | 0 | 0 | 0 | 0
Cc1ccc(S(=O)(=O)NC(=O)Nn2c(C)nnc2C)cc1 | 0 | - | 0 | 0 | 0 | 0
